Experimental data published in ChEMBL document CHEMBL1127543, “Dual angiotensin converting enzyme/thromboxane synthase inhibitors” (J Med Chem, 1994).
Activity calls are given as the source filed them. The calls are words filed in the database; no cut-off is given here.

Assays:
[1] = biological target: T1, Angiotensin-converting enzyme (Oryctolagus cuniculus, UniProt P12822); test: Tested for 50% inhibition of Angiotensin converting enzyme(ACE) obtained from rabbit lung (in vitro); Not active
T1 sequence (P12822 whole entry): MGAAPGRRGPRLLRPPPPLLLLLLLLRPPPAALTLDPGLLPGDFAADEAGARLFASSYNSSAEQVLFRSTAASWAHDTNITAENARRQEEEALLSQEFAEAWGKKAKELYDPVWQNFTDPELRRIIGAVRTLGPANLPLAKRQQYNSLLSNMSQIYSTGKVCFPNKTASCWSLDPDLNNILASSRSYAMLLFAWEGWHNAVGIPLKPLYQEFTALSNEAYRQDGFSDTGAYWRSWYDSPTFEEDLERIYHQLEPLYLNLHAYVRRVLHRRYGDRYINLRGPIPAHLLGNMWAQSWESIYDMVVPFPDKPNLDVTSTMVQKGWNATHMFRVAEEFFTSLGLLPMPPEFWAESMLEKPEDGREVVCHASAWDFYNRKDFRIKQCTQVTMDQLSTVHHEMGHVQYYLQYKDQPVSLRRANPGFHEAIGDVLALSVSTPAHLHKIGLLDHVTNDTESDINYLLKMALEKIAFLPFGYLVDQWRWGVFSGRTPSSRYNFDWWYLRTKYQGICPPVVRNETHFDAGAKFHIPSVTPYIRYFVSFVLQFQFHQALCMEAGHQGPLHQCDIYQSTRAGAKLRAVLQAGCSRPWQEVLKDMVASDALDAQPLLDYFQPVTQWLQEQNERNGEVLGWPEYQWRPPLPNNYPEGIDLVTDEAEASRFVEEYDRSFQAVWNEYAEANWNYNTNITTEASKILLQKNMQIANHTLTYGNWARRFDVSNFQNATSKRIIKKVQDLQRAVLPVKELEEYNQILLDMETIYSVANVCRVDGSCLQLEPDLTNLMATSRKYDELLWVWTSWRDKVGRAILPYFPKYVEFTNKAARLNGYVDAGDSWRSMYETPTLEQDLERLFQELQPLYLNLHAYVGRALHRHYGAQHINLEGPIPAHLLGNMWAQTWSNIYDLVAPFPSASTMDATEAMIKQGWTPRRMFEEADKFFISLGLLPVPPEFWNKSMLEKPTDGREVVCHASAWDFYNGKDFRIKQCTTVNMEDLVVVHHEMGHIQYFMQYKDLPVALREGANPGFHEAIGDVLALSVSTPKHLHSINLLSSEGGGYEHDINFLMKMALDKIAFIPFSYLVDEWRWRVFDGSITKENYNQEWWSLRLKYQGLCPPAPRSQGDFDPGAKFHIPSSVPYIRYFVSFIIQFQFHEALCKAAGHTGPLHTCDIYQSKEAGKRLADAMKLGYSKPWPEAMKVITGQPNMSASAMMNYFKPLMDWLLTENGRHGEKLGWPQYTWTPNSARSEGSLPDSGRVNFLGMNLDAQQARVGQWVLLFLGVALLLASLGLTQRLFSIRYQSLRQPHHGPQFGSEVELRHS
Method in brief: (§1)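 ACE was partially purified from rabbit lung and incubated with the synthetic substrate Hip-His-Leu. The hippuric acid product was measured spectrophotometrically. IC50 was read graphically from a range of inhibitor concentrations within the assay's linear range. Each determination was done in duplicate and repeated once.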

Thromboxane-A synthase [2] = biological target: T2, Thromboxane-A synthase (Homo sapiens, UniProt P24557); test: Tested for 50% inhibition of thromboxane synthase (TxS) in human platelets (in vitro); Not active
T2 sequence (P24557 whole entry): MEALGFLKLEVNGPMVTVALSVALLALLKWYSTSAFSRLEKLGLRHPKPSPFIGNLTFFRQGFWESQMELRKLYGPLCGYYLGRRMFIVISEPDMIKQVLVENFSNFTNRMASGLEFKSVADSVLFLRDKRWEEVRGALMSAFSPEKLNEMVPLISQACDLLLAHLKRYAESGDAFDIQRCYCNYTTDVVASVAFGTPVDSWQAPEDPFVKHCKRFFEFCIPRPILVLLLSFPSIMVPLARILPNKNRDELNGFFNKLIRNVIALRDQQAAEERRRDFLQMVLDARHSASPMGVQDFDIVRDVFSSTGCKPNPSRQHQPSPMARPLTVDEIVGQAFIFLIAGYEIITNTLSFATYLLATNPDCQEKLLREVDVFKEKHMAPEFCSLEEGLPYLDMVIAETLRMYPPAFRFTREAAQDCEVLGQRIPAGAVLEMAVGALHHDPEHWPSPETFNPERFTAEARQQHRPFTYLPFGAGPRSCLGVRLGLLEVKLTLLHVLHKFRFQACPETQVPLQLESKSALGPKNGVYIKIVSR
Method in brief: (§2)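 IC50 was obtained graphically from a range of compound concentrations within the linear range of the assay. Determinations were made in duplicate and repeated once.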

Rattus norvegicus [3] = test: Antihypertensive activity was measured in spontaneously hypertensive rat (SHR) by measuring the maximum blood pressure when administered orally at dose of 30 mg/kg after 4 h; assay type: functional; conditions: route oral
Method in brief: (§3)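 Conscious, fully ambulatory SHR (250–280 g) were fitted with an arterial catheter led through an infusion swivel inside a protective spring. After 24 h recovery from surgery, rats were housed singly. Mean arterial pressure was recorded continuously after dosing over a 6-h period, with later readings up to 24 h. Rats had chow and tap water freely under a 12-h light cycle.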

[4] = biological target: T1, Angiotensin-converting enzyme; test: Tested for 50% inhibition of Angiotensin converting enzyme(ACE) obtained from rabbit lung (in vitro); method in brief: as §1
Rattus norvegicus [5] = species on record: Rattus norvegicus; conditions: 30 mg/kg
Rattus norvegicus [6] = test: Tested for percent inhibition of maximum angiotensin I (AI) pressor response in rats on oral administration of 300 mg/kg after 4 hr; assay type: functional
Method in brief: (§4)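 Conscious catheterized SHR were prepared as for blood pressure recording. At set times after dosing, angiotensin I was injected intraarterially in 0.5 mL. The rise in arterial pressure was recorded and expressed as percent inhibition of the angiotensin I pressor response.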

Rattus norvegicus [7] = species on record: Rattus norvegicus; conditions: 10 mg/kg
Rattus norvegicus [8] = test: Antihypertensive activity was measured in spontaneously hypertensive rat (SHR) by measuring the blood pressure after 24 hours on interarterial administration at dose of 1 mg/kg; Not significant; assay type: functional, organism-based; design: dose 1 mg/kg; conditions: Artery; method in brief: as §3
Rattus norvegicus [9] = test: Antihypertensive activity was measured in spontaneously hypertensive rat (SHR) by measuring the maximum blood pressure when administered orally at dose of 10 mg/kg after 4 h; assay type: functional; conditions: route oral; method in brief: as §3
Rattus norvegicus [10] = test: Antihypertensive activity was measured in spontaneously hypertensive rat (SHR) by measuring the blood pressure on interarterial administration at dose of 1 mg/kg after 4 h; assay type: functional, Artery; method in brief: as §3
Thromboxane-A synthase [11] = biological target: T2, Thromboxane-A synthase; test: Tested for 50% inhibition of thromboxane synthase (TxS) in human platelets (in vitro); method in brief: as §2
Rattus norvegicus [12] = test: Tested for percent inhibition of maximum angiotensin I (AI) pressor response in rats on oral administration of 300 mg/kg after 2 hr; assay type: functional; method in brief: as §4
Rattus norvegicus [13] = test: Antihypertensive activity was measured in spontaneously hypertensive rat (SHR) by measuring the maximum blood pressure when administered orally at dose of 5 mg/kg after 3 h; assay type: functional; conditions: route oral; method in brief: as §3
Rattus norvegicus [14] = test: Antihypertensive activity was measured in spontaneously hypertensive rat (SHR) by measuring the blood pressure after 24 hours when administered orally at dose of 5 mg/kg; assay type: functional; conditions: route oral
Method in brief: (§5)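 Conscious, unrestrained, fully ambulatory SHR (250–280 g) fed normal pellet chow with free access to tap water, on a 12-h light cycle. Oral dosing used a vehicle at 1 mL/kg po. The read-out was the change in mean arterial pressure from control.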

Rattus norvegicus [15] = test: Antihypertensive activity was measured in spontaneously hypertensive rat (SHR) by measuring the blood pressure on interarterial administration at dose of 1 mg/kg; Not significant; assay type: functional, organism-based; design: dose 1 mg/kg; conditions: Artery; method in brief: as §3
Rattus norvegicus [16] = test: Tested for percent inhibition of maximum angiotensin I (AI) pressor response in rats on oral administration of 300 mg/kg after 0.5 hr; assay type: functional; method in brief: as §4
Rattus norvegicus [17] = test: Antihypertensive activity was measured in spontaneously hypertensive rat (SHR) by measuring the maximum blood pressure when administered orally at dose of 30 mg/kg after 6 h; assay type: functional; conditions: route oral; method in brief: as §3
Rattus norvegicus [18] = test: Tested for percent inhibition of maximum angiotensin I (AI) pressor response in rats on oral administration of 300 mg/kg after 6 hr; assay type: functional; method in brief: as §4
Rattus norvegicus [19] = test: Antihypertensive activity was measured in spontaneously hypertensive rat (SHR) by measuring the blood pressure after 24 hours when administered orally at dose of 30 mg/kg; assay type: functional; conditions: route oral; method in brief: as §5
Rattus norvegicus [20] = test: Tested for percent inhibition of maximum angiotensin I (AI) pressor response in rats on oral administration of 300 mg/kg after 5 hr; assay type: functional; method in brief: as §4
Rattus norvegicus [21] = test: Antihypertensive activity was measured in spontaneously hypertensive rat (SHR) by measuring the blood pressure after 24 hours when administered orally at dose of 10 mg/kg; assay type: functional; conditions: route oral; method in brief: as §3
Rattus norvegicus [22] = test: Antihypertensive activity was measured in spontaneously hypertensive rat (SHR) by measuring the maximum blood pressure when administered orally at dose of 10 mg/kg after 6 h; assay type: functional; conditions: route oral; method in brief: as §3

## Cc1c(-c2cccnc2)n(CCCCCCCC(=O)O)c2ccccc12
[1]
  IC50: Not Active

## O=C(O)CN1C(=O)[C@@H](N[C@@H](CCCCNCCO)C(=O)O)CCc2ccccc21
Thromboxane-A synthase [2]
  IC50: Not Active
Rattus norvegicus [3]
  Max delta BP: -28 mmHg
[4]
  IC50: 0.007 µM
Rattus norvegicus [5]
  Delta blood pressure: inactive
Rattus norvegicus [6]
  inhibition in vivo at 300 mg/kg: 84%

## Cn1c(-c2cccnc2)c(CCCCCC(=O)N2CCC(NCCCC[C@H](N[C@@H]3CCc4ccccc4N(CC(=O)[O-])C3=O)C(=O)[O-])CC2)c2cc(Cl)ccc21.[Na+].[Na+]
Rattus norvegicus [7]
  Delta blood pressure: inactive
Rattus norvegicus [8]
  Delta blood pressure: inactive
Rattus norvegicus [9]
  Max delta BP: -35 mmHg
Rattus norvegicus [10]
  Max delta BP: -24 mmHg
[4]
  IC50: 0.012 µM
Thromboxane-A synthase [11]
  IC50: 0.02 µM
Rattus norvegicus [12]
  inhibition in vivo at 300 mg/kg: 76%
Rattus norvegicus [6]
  inhibition in vivo at 300 mg/kg: 51%

## O=C([O-])CN1C(=O)C(OP(=O)([O-])CCCCc2ccccc2)CCc2ccccc21.[Na+].[Na+] (stereo not drawn)
Thromboxane-A synthase [2]
  IC50: Not Active
[4]
  IC50: 0.02 µM

## CCOC(=O)C(CCc1ccccc1)NC(C)C(=O)N1CCC[C@H]1C(=O)O (single isomer, unassigned)
Thromboxane-A synthase [2]
  IC50: Not Active
Rattus norvegicus [13]
  Max delta BP: -28 mmHg
Rattus norvegicus [14]
  Delta blood pressure: -17 mmHg
Rattus norvegicus [12]
  inhibition in vivo at 300 mg/kg: 100%

## O=C(O)CN1C(=O)[C@@H](N[C@@H](CCc2ccccc2)C(=O)O)C[C@@H](O)c2ccccc21
Thromboxane-A synthase [2]
  IC50: Not Active
[4]
  IC50: 0.008 µM

## Cn1c(-c2cccnc2)c(CCCCCC(=O)O)c2cc(Cl)ccc21
[1]
  IC50: Not Active

## Cn1c(-c2cccnc2)c(CCCCCC(=O)NCCCC[C@H](N[C@@H]2CCc3ccccc3N(CC(=O)O)C2=O)C(=O)O)c2cc(Cl)ccc21
Rattus norvegicus [15]
  Max delta BP: inactive
Rattus norvegicus [8]
  Delta blood pressure: inactive
[4]
  IC50: 0.006 µM
Thromboxane-A synthase [11]
  IC50: 0.004 µM
Rattus norvegicus [16]
  inhibition in vivo at 300 mg/kg: 81%

## CNCCN(CCCC[C@H](N[C@H]1CCc2ccccc2N(CC(=O)[O-])C1=O)C(=O)[O-])C(=O)CCCCCc1c(-c2cccnc2)n(C)c2ccc(Cl)cc12.[Na+].[Na+]
Rattus norvegicus [17]
  Max delta BP: -39 mmHg
Rattus norvegicus [18]
  inhibition in vivo at 300 mg/kg: 71%
[4]
  IC50: 0.01 µM
Thromboxane-A synthase [11]
  IC50: 0.018 µM
Rattus norvegicus [19]
  Delta blood pressure: -20 mmHg

## Cn1c(-c2cccnc2)c(CCCCCC(=O)NCCNCCCC[C@H](N[C@H]2CCc3ccccc3N(CC(=O)[O-])C2=O)C(=O)[O-])c2cc(Cl)ccc21.[K+].[K+]
[4]
  IC50: 0.004 µM
Thromboxane-A synthase [11]
  IC50: 0.01 µM
Rattus norvegicus [20]
  inhibition in vivo at 300 mg/kg: 39%
Rattus norvegicus [21]
  Delta blood pressure: -23 mmHg
Rattus norvegicus [22]
  Max delta BP: -38 mmHg
